Results reported in ChEMBL document CHEMBL1914373, “Synthesis and biological evaluation of novel dimethyl[1,1'-biphenyl]-2,2'-dicarboxylate derivatives containing thiazolidine-2,4-dione for the treatment of concanavalin A-induced acute liver injury of BALB/c mice” (2011).
Active and inactive are the calls of the source. The rule behind the calls is not given here.

Key:
RAW264.7 = assay: Antiinflammatory activity in LPS-stimulated mouse RAW264.7 cells assessed as inhibition of LPS-induced NO production after 22 hrs by Griess reaction; assay type: functional, cell-based
Method in brief: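 RAW 264.7 macrophages grown in RPMI 1640, 37 °C, 5% CO2; seeded 1 × 10^4/well, cultured 24 h, then exposed to LPS with or without compounds at a range of concentrations for 22 h. Supernatant mixed 1:1 with Griess reagent, 10 min at room temperature, A540 read; nitrite quantified against sodium nitrite standards in RPMI 1640. Three independent experiments.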

Mus musculus [1] = assay: Hepatoprotective activity in BALB/c mouse hepatitis model assessed as reduction in concanavalin A-induced increase in serum AST level at 50 mg/kg, […] relative to control; assay type: functional; set-up: scale not given: the % may be the effect or the level left; settings: route oral
Mus musculus [2] = assay: Hepatoprotective activity in BALB/c mouse hepatitis model assessed as reduction in concanavalin A-induced increase in serum ALT level at 50 mg/kg, […] relative to control; assay type: functional; set-up: scale not given: the % may be the effect or the level left; settings: route oral
Mus musculus [3] = assay: Antiinflammatory activity in ICR mouse assessed as reduction in carrageenan-induced paw edema at 50 mg/kg, po administered 30 mins before carrageenan challenge measured at 3 hr post challenge; assay type: functional; set-up: scale not given: the % may be the effect or the level left
Rattus norvegicus [4] = assay: Hepatoprotective activity […] assessed as reduction in necrosis in liver lobules at 50 mg/kg, po administered before concanavalin A challenge by hematoxylin and eosin staining-based histopathology analysis; assay type: functional, organism-based; set-up: dose 50 mg/kg
Rattus norvegicus [5] = assay: Hepatoprotective activity […] assessed as decrease in liver lesions at 50 mg/kg, po administered before concanavalin A challenge by hematoxylin and eosin staining-based histopathology analysis; assay type: functional, organism-based; set-up: dose 50 mg/kg
Mus musculus [6] = assay: Antiinflammatory activity in po dosed ICR mouse assessed as reduction in carrageenan-induced paw edema administered 30 mins before carrageenan challenge measured up to 5 hrs; assay type: functional, organism-based
Rattus norvegicus [7] = assay: Hepatoprotective activity […] assessed as reduction in concanavalin A-induced inflammatory cells infiltration at 50 mg/kg, po administered before concanavalin A challenge by hematoxylin and eosin staining-based histopathology analysis; assay type: functional, organism-based; set-up: dose 50 mg/kg

Compound | inhibition (RAW264.7) | other results
COC(=O)c1cc(OC)c2c(c1-c1c(C(=O)Oc3c(OC)cc(/C=C4\SC(=O)NC4=O)cc3OC)cc(OC)c3c1OCO3)OCO2 | Active | 
COC(=O)c1cc(OC)c2c(c1-c1c(C(=O)OC)cc(OC)c3c1OCO3)OCO2 [BIFENDATE] |  | Activity (Mus musculus [1]): 50.62%; Activity (Mus musculus [2]): 44.58%; Activity (Mus musculus [3]): 20.98%
COC(=O)c1cc(OC)c2c(c1-c1c(C(=O)Oc3ccc(Cl)cc3/C=C3/SC(=O)NC3=O)cc(OC)c3c1OCO3)OCO2 | Dose-dependent effect | 
COC(=O)c1cc(OC)c2c(c1-c1c(C(=O)Oc3c(Cl)cc(Cl)cc3/C=C3/SC(=O)NC3=O)cc(OC)c3c1OCO3)OCO2 | Active | 
COC(=O)c1cc(OC)c2c(c1-c1c(C(=O)Oc3c(Br)cc(Br)cc3/C=C3/SC(=O)NC3=O)cc(OC)c3c1OCO3)OCO2 | Active | 
COC(=O)c1cc(OC)c2c(c1-c1c(C(=O)Oc3cc(/C=C4/SC(=O)NC4=O)ccc3OC)cc(OC)c3c1OCO3)OCO2 | Active | 
COC(=O)c1cc(OC)c2c(c1-c1c(C(=O)Oc3ccc(/C=C4\SC(=O)NC4=O)cc3F)cc(OC)c3c1OCO3)OCO2 | Active | 
COC(=O)c1cc(OC)c2c(c1-c1c(C(=O)Oc3ccccc3/C=C3/SC(=O)NC3=O)cc(OC)c3c1OCO3)OCO2 | Active | 
COC(=O)c1cc(OC)c2c(c1-c1c(C(=O)Oc3cccc(/C=C4/SC(=O)NC4=O)c3)cc(OC)c3c1OCO3)OCO2 | Active | 
COC(=O)c1cc(OC)c2c(c1-c1c(C(=O)Oc3ccc(/C=C4\SC(=O)NC4=O)cc3Br)cc(OC)c3c1OCO3)OCO2 | Active | 
COC(=O)c1cc(OC)c2c(c1-c1c(C(=O)Oc3ccc(/C=C4\SC(=O)NC4=O)cc3)cc(OC)c3c1OCO3)OCO2 | Active | Activity (Mus musculus [1]): 69.12%; Activity (Rattus norvegicus [4]): Active; Activity (Rattus norvegicus [5]): Active; Activity (Mus musculus [6]): Dose-dependent effect; Activity (Mus musculus [2]): 94.96%; Activity (Rattus norvegicus [7]): Active; Activity (Mus musculus [3]): 54.88%
COC(=O)c1cc(OC)c2c(c1-c1c(C(=O)Oc3ccc(/C=C4\SC(=O)NC4=O)cc3OC)cc(OC)c3c1OCO3)OCO2 | Active | 
CCOc1cc(/C=C2\SC(=O)NC2=O)ccc1OC(=O)c1cc(OC)c2c(c1-c1c(C(=O)OC)cc(OC)c3c1OCO3)OCO2 | Active | 
